Drawing on PubChem BioAssay AID624205 (Southern Research Specialized Biocontainment Screening …, 2012), this text covers viability and CC50 for 25 compounds.

For orientation: viability means a read-out of living cells in per cent, often relative to untreated cells. A word on the CC50: it is the concentration at which the toxic effect on the cells reaches its halfway point.

Several values for one entry are separate records, joined by “and”; a condition that tells them apart may be missing. Equal entries are not always repeated. Results filed as inconclusive are left out. Activity calls are given as the source filed them.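 Rule for the calls: active = viability under 80% at one or more tested concentrations, counted as toxic; inconclusive = replicate runs disagree on the viability criterion; inactive = viability at or above 80% at every dose.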

Test system in one test: not listed separately
Put plainly: Vero E6 cell cytotoxicity, dose response, cytotoxicity control for PfM18AAP inhibitor project, set 3 (AID 624205). Particulars: Vero E6 viability, CellTiter-Glo luminescence, 72 h; at 50 µM (top of the series). Summed up:
(§1)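 System – Vero E6 cells · Amount – 3000 cells per well · Technique – CellTiter-Glo luminescence · Controls – DMSO vehicle wells · Timing – 72 h compound treatment, 37 °C · Read-out – % viability and 4-parameter CC50 · Dosing – 2-fold compound dilution series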
(In general: Cellular ATP, detected with luciferase, serves as a proxy for viable cell number.)
Regarding `Oc1ccc(CCCNc2c3c(nc4ccccc24)CCCC3)cc1O`, the viability was 92.3% (inactive).
On the same count and under the same terms, for `COc1ccc(CCN(C)c2ncnc3ccccc23)cc1OC` the value was 85.7% (inactive).
The same measure, in the same setting: for `CC(Cc1ccc(O)c(O)c1)Nc1ccnc2ccccc12` (stereo not given) the value was 83.9% (inactive); for `CN(CCc1ccc(O)c(O)c1)c1ccnc2c(F)cccc12`, 86% (inactive); for `Cc1cccc2c(NCCc3ccc(O)c(O)c3)ccnc12`, 95.1% (inactive).
Regarding `CN(CCCc1ccc(O)c(O)c1)c1ccnc2ccccc12`, the viability was 88.4% (inactive).
In the case of `COc1ccc(CCNC(=O)c2cc(C)ccc2N)cc1OC`, the viability is 95.6% (inactive).
The same measure, in the same setting: for `CN(CCc1ccc(O)c(O)c1)c1ncnc2ccccc12` the value was 95.4% (inactive); for `Oc1cccc(CCNc2ccnc3ccccc23)c1O`, 93.2% (inactive).
Same read-out and setting: for `Cc1cc(N(C)CCc2ccc(O)c(O)c2)c2ccccc2n1` the value was 89.8% (inactive); for `COc1ccc(CCN(C)c2cc(C)nc3ccccc23)cc1OC`, 80.7% (inactive).

The next test has as its system Vero E6 viability, CellTiter-Glo luminescence, 72 h. The test is described as above.
Conditions: not given
Summed up: as §1
On to `CCOc1ccc2nccc(N(C)CCc3ccc(OC)c(OC)c3)c2c1`, for which the CC50 was 41 µM.
Same read-out and setting: as for `CCN(CCc1ccc(OC)c(OC)c1)c1c2ccccc2nc2ccccc12`, the figure is 15.4 µM; as for `COc1ccc(CCN(C)c2c3ccccc3nc3ccccc23)cc1OC`, 12.9 µM and 9.77 µM.
Same read-out and setting: for `COc1cc(Br)c(CCNc2ccnc3ccccc23)cc1OC` the value was 15.9 µM; for `CCN(CCc1ccc(O)c(O)c1)c1c2ccccc2nc2ccccc12`, 34.6 µM.
For the compound `COc1ccc(C2CCN(c3ccnc4ccccc34)CC2)cc1OC`, the CC50 was 23.7 µM.
The same measure, in the same setting: for `COc1ccc(CCCN(C)c2c3ccccc3nc3ccccc23)cc1OC` the value was 9.23 µM; for `CN(CCCc1ccc(O)c(O)c1)c1c2ccccc2nc2ccccc12`, 21.9 µM.
The same measure, in the same setting: as for `COc1cc(Br)c(CCNc2c3ccccc3nc3ccccc23)cc1OC`, the figure is 5.03 µM; as for `Nc1c2ccccc2nc2ccccc12`, 10.3 µM.
The same measure, in the same setting: as for `COc1cc(Br)c(CCNc2c3c(nc4ccccc24)CCCC3)cc1OC`, the figure is 20.1 µM.
Consider `CCN(CC)Cc1cc(Nc2ccnc3cc(Cl)ccc23)ccc1O`, for which the CC50 was 40.1 µM.
On to `COc1ccc(CCNc2ccnc3cc(Cl)ccc23)cc1OC`, for which the CC50 was 41.6 µM.
The same measure, in the same setting: as for `CC(C)(CNc1ccnc2ccccc12)c1ccc(O)c(O)c1`, the figure is 15 µM.
